CHRM1 PAM: human M1 muscarinic receptor positive allosteric modulators, primary screen, CHO-K1 cells, Fluo-8 calcium fluorescence, 1536-well; Muscarinic acetylcholine receptor M1 (Homo sapiens), P11229; CHO-K1 hM1, ACh EC20; 0% = ACh EC20, 100% = maximal ACh; activation, % at 3 µM; 360,000 tested, 0.088% active; in the data active = activation above about 19%, passing the limit was not always enough
CHRM5 agonist: human M5 muscarinic receptor agonists, primary screen, CHO-K1 cells, Fluo-8 calcium fluorescence; Muscarinic acetylcholine receptor M5 (Homo sapiens), P08912; CHO-K1 hM5 cells; 0% DMSO wells, 100% maximal acetylcholine response; activation, % at 3 µM; 360,000 tested, 0.19% active; AID 624037, 2012;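 active = activation above the run's mean over test compounds plus 3 SD, cut at about 23% in these data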;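 note: signal is peak over basal fluorescence ratio across the kinetic read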
Target sequence (P08912 whole entry, looked up): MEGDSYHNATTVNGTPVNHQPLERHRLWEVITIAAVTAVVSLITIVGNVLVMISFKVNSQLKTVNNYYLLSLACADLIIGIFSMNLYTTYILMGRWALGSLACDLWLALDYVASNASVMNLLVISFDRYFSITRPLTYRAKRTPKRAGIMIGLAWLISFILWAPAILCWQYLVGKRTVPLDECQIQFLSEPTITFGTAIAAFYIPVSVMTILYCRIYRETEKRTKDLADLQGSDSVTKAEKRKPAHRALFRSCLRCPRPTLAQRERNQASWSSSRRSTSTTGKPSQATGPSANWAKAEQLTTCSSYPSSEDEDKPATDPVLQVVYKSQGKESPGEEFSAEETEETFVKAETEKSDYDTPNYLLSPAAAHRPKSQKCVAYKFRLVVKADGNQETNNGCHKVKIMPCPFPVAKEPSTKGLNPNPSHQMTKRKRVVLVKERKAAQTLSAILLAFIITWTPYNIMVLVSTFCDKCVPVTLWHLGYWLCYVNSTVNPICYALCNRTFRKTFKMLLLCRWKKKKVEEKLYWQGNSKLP
M1 antag: human M1 muscarinic receptor antagonists, primary screen, CHO-K1 cells, Fluo-8 calcium fluorescence, 1536-well; CHO-K1 hM1, ACh EC80 antagonist; Muscarinic acetylcholine receptor M1 (Homo sapiens), P11229; inhibition, % at 3 µM; 360,000 tested, 1.3% active;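 active = percent inhibition above its own plate's cutoff, namely the mean of that plate's compound wells plus 3 SD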;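 note: peak over basal fluorescence ratio during 140 s after agonist addition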
M5 PAM: human M5 muscarinic receptor positive allosteric modulators, primary screen, CHO-K1 cells, Fluo-8 calcium fluorescence. Muscarinic acetylcholine receptor M5 (Homo sapiens), P08912. CHO-K1 hM5, ACh EC20 PAM; 0% = ACh EC20, 100% = ACh EC100. activation, % at 3 µM. 360,000 tested, 0.3% active. AID 624038, 2012;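 active = activation above the run cutoff, the mean activation of all test compounds plus 3 SD, cut at about 18% in these data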
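Assay system – human M5 receptor in CHO-K1 cells · Read-out – % activation, ACh-normalized · Technique – Fluo-8 calcium fluorescence · Dosing – single-point, 3 µM nominal · Incubation – Fluo-8 loading 80 min at 37 °C plus 30 min room temperature · Repeats – singlicate, one well per test compound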
M5 antag: human M5 muscarinic receptor antagonists, primary screen, CHO cells, Fluo-8 calcium fluorescence. Muscarinic acetylcholine receptor M5 (Homo sapiens), P08912. CHO-hM5 cells, ACh EC80. inhibition, % at 3 µM. 360,000 tested, 0.59% active. AID 624040, 2012;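 active = inhibition above a per-plate cutoff, the mean of that plate's test compounds plus 3 SD, cut at about 27% in these data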
M1 ag: human M1 muscarinic receptor agonists, primary screen, Fluo-8 calcium fluorescence, CHO-K1 cells, HTS | Muscarinic acetylcholine receptor M1 (Homo sapiens), P11229 | CHO-K1 hM1, agonist mode; 0% DMSO, 100% acetylcholine EC100 | activation, % at 3 µM | 360,000 tested, 0.33% active | AID 588814, 2011;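 active = activation above the run's mean compound activation plus 3 SD, cut at about 16% in these data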;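 note: peak over basal fluorescence ratio within a 140 s kinetic read after compound addition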
Of the large screens only hits and unclear results are named; the others gave an inactive call. Compounds with a hit are over-represented: about 2% of the library has one in this group of screens.

CC1(C(=O)NS(=O)(=O)c2ccc(C#N)cc2)CCN1C(=O)c1cccc2ccccc12 (centres undefined)	none
CN(CCO)C(=O)C1CCN(c2ncc(C(F)(F)F)cc2Cl)CC1	none
O=C(O)c1cccc(-c2ccc(/C=N/Nc3ccc([N+](=O)[O-])cc3)o2)c1	CHRM5 agonist 34.2, M5 antag 34.1, M1 ag 17.1
Cc1ccc(S(=O)(=O)n2cnc(C)c2)cc1	M5 PAM 19.7
C#CCCCCCCC#CCN(C)C	M1 ag 41
CCCNC(=O)N[C@H]1CC[C@@H](CCn2cc(-c3cccc(F)c3)nn2)O[C@@H]1CO	none (no result: CHRM1 PAM, M1 antag, M1 ag)
N#Cc1c(-c2ccccc2)c(-c2ccccc2)n(Cc2ccco2)c1NC(=O)c1cccs1	M5 PAM 29
O=C(Nc1ccn(CCCN2CCN(Cc3cccc4ccccc34)CC2)c(=O)n1)OCc1ccccc1	M1 antag 30
CC(C)C(=O)Nc1ccc(C(=O)Nc2ccc(S(=O)(=O)N3CCOCC3)cc2)cc1	none
COc1ccccc1CNc1ncc(-c2ccc(F)cc2)n1C	M1 antag 45
O=C(NCc1ccccc1)C(c1ccccc1)N(Cc1cccs1)C(=O)c1cnccn1 (centres undefined)	M1 antag 43
Cc1ccc(NC(=O)COC(=O)CC2CCCC2)cc1Cl	M5 PAM 22.7
Cc1ccccc1CN(C)CCc1ccccn1	none
COc1ccc(NC(=O)COC(=O)c2c3c(nc4ccccc24)CCCC3)cc1	M1 antag 32
Fc1ccc(-c2cn(-c3ccccc3)c3[n+]2CCS3)cc1	none
CC(=O)c1ccc(S(=O)(=O)Nc2ccc(C(=O)NCC(c3cccs3)N3CCOCC3)cc2)cc1 (centres undefined)	none
CCCCCc1c(-c2ccccc2OC)ncn1CCc1ccccc1OC	M5 antag 32 (no result: CHRM1 PAM, M1 antag, M1 ag)
N#CC(Sc1ccccn1)c1ccc(Cl)cc1Cl (centres undefined)	M1 antag 39
CCOc1ccc(CNC(=O)c2cccc(NC(=O)C3=C(C)OCCS3)c2)cc1	M5 antag 29.6
COC(=O)N1CCCCC1c1cc(C(=O)Nc2ccccc2Cl)no1 (centres undefined)	CHRM1 PAM 28
Cc1c(NC(=O)CSc2nnc(-c3ccccc3F)o2)c(=O)n(-c2ccccc2)n1C	none
Nn1cnc2c(ncn2C2OC(CO)C(O)C2O)c1=O (centres undefined)	none
O=[N+]([O-])c1cccc(-c2cc3cccc[n+]3cc2-c2cccc([N+](=O)[O-])c2)c1	none
COc1ccccc1-c1ccc([C@@H]2C[C@H]3[C@H](CON3C)CN2C(=O)c2ccc(-c3ccccc3)cc2)cc1	none
Cc1cc(Cl)ccc1OCC(=O)Nc1ccncc1	M5 antag 32.6
COc1ccc(-c2csc(NC(C)=O)n2)cc1OC	none
CCOc1ccc(NS(=O)(=O)c2ccc(NC(=S)NC(=O)CC(C)C)cc2)cc1	M1 ag 17
COc1ccc(C(=O)C(=O)N2CCN(c3ccc(C)cc3)CC2)cc1OC	none (no result: CHRM1 PAM, M1 antag, M1 ag)
CCC1CCCCN1CCCNC(=O)CC1Oc2ccc(C)cc2NC1=O (centres undefined)	M1 antag 41
CC(C)(C)c1ccccc1OCCCCN1CCCC1	none
CSc1ccc(CNc2ncc(-c3cccc([N+](=O)[O-])c3)n2C)cc1	M1 antag 65
COC(=O)c1c(-c2cccc(OC)c2)csc1N	none
Cc1cc(C)nc(/N=C(\N)Nc2ccc(CC(=O)OC(C)C)cc2)n1	CHRM5 agonist 30.7, M1 antag 58.9, M5 antag 41.7
CCOc1ccc(CN2CCCC(CO)(Cc3ccc(F)cc3)C2)cc1 (centres undefined)	M1 antag 40.0
Nc1nc(SCC(=O)Nc2ccc(OC(F)(F)F)cc2)[nH]c(=O)c1NC(=O)c1ccc(Br)o1	M5 antag 34
Nc1cc2c(cc1Br)-c1c(C(=O)O)cccc1C2O (centres undefined)	none
C[N+]12CCC(CC1)C(OC(=O)C(O)(c1ccccc1)c1ccccc1)C2 (centres undefined)	M1 antag 98.2, M5 antag 98.9
COC(=O)[C@@]1(Sc2ccc(C)cc2)CC(=O)N(c2ccccc2)[C@@H]1c1ccccc1	M5 antag 30.3 (no result: CHRM1 PAM, M1 antag, M1 ag)
CC(C)(C)NC(=O)C1c2ccccc2OCC(=O)N1Cc1ccccn1 (centres undefined)	none (no result: CHRM1 PAM, M1 antag, M1 ag)
CC1=C(C)CS(=O)N(S(=O)(=O)c2ccccc2)C1 (centres undefined)	none
COc1ccccc1CNC(=O)C1=CCN(S(=O)(=O)c2ccc(C)cc2)CC1	M5 PAM 19
CCCN(CCC)CCCNC(=O)c1ccc2c(c1)N(CC)C(=O)c1ccccc1S2=O (centres undefined)	M1 antag 44.5
CC1CN(C=O)CC(C)N1CCN1C(C)CN(C=O)CC1C (centres undefined)	none
CCOc1cc(/C=C\[N+](=O)[O-])ccc1OCC(=O)Nc1ccccc1C	CHRM1 PAM 26
CCN1CCN(CCCNC(=O)c2ccc3c(c2)NC(=O)c2ccccc2S3)CC1	none
CC(C)CN(CCNC(=O)CN1C(=O)CSc2ccc(S(=O)(=O)N3CCOCC3)cc21)CC(C)C	M1 antag 40.4
COc1cccc(C2Nc3ccccc3C(=O)N2Cc2ccccc2)c1 (centres undefined)	M5 PAM 28.0, M5 antag 27.6
COc1cccc(C(c2nnnn2C(C)(C)C)N2CCN(C/C=C/c3ccccc3)CC2)c1OC (centres undefined)	M1 antag 41.9
COc1ccc(C(c2nnnn2-c2ccc(OC)cc2)N2CCN(C/C=C/c3ccccc3)CC2)cc1 (centres undefined)	M1 antag 73.7, M5 antag 50.8
O=C1c2ccccc2C(c2nnnn2-c2ccc3c(c2)OCCO3)N1Cc1cccnc1 (centres undefined)	none (no result: CHRM1 PAM, M1 antag, M1 ag)
C[C@]12CCC(=O)C=C1CC[C@@H]1[C@@H]2CC[C@@]2(C)[C@H]1CC[C@@]21CCC(=O)O1	M1 antag 30.7
Cc1cscc(C)c1=S	none

High-throughput results deposited in PubChem BioAssay by The Scripps Research Institute Molecular Screening Center.
